The source of these data is ChEMBL document CHEMBL1131588, “A novel class of orally active non-peptide bradykinin B2 receptor antagonists. 2. Overcoming the species difference between guinea pig and man” (J Med Chem, 1998).

Assay [1] addresses T1, B2 bradykinin receptor (Cavia porcellus, UniProt O70526).
T1 sequence (O70526 whole entry): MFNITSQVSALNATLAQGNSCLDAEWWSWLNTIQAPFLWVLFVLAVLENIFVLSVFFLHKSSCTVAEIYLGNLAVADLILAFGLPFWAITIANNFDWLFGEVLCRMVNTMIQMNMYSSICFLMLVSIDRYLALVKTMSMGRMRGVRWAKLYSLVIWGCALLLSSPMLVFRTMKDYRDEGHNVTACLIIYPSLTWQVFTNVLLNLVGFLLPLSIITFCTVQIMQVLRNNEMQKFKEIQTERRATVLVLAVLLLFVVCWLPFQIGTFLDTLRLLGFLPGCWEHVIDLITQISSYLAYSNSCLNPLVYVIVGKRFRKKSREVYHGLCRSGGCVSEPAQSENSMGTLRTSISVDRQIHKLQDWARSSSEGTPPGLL
Description: Concentration required to inhibit specific binding of [3H]BK at 0.06 nM to Bradykinin receptor B2 in guinea pig ileum membrane preparations by 50%. Type of assay: cell membranes. The method in brief: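 Guinea pig ileal membranes (100000g pellet, pH 6.8 TES buffer with phenanthroline, bacitracin, DTT, captopril, 0.1% BSA), 0.2 mg protein/mL, incubated with 0.06 nM [3H]BK and compounds 60 min at room temperature; final DMSO below 3%. Filtration on glass fiber filters, scintillation counting; nonspecific binding with 1 µM BK. Three experiments in duplicate.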

Assay [2] addresses T2, B2 bradykinin receptor (Homo sapiens, UniProt P30411).
T2 sequence (P30411 whole entry): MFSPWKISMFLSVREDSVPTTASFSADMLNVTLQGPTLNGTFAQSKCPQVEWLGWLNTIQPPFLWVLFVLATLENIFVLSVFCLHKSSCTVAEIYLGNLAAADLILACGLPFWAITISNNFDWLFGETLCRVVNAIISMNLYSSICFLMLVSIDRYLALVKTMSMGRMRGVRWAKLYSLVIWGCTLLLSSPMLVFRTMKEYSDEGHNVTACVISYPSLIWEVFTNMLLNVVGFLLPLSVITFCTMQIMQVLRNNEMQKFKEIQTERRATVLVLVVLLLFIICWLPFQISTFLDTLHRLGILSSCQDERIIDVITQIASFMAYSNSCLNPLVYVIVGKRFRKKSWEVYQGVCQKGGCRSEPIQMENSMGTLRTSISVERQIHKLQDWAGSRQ
Put plainly: Concentration required to inhibit specific binding of [3H]BK at 1.2 nM to A-431 cells (human epidermoid carcinoma) which express Bradykinin receptor B2 by 50%. It is filed as cell-based.

Assay [3] deals with Cavia porcellus. Put plainly: Compound tested in vivo for inhibition of Bradykinin induced Bronchoconstriction in anaesthetized guinea pig.(P<0.01); % Inhibition at 1 mg/Kg p,o. It is filed as functional. The method in brief: (§1)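 Male Hartley guinea pigs (470-750 g), fasted overnight, anesthetized with pentobarbital 30 mg/kg ip, cannulated (trachea, jugular vein, esophagus), ventilated 10 mL/kg at 60 breaths/min; alcuronium 0.5 mg/kg iv, propranolol 10 mg/kg sc. BK 5 µg/kg iv; peak rise in insufflation pressure (modified Konzett-Rössler).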

Assay [4] has as its system Cavia porcellus. Description: Compound tested in vivo for inhibition of Bradykinin induced Bronchoconstriction in anaesthetized guinea pig.(P<0.05); % Inhibition at 3.2 mg/Kg p,o. It is filed as functional. Particulars: in the assay text read “0.32 mg/Kg” for “3.2 mg/Kg”. The method in brief: as §1
In assay [5] the test system is Cavia porcellus. Put plainly: Compound tested in vivo for inhibition of Bradykinin induced Bronchoconstriction in anaesthetized guinea pig; % Inhibition at 1 mg/Kg p,o. It is filed as functional. Put shortly:
as §1

The subject of assay [6] is Cavia porcellus. Description: Compound tested in vivo for inhibition of Bradykinin induced Bronchoconstriction in anaesthetized guinea pig.(P<0.001);% Inhibition at 3.2 mg/Kg p,o. Type of assay: functional. The method in brief: as §1
The subject of assay [7] is Cavia porcellus. Put plainly: Compound tested in vivo for inhibition of Bradykinin induced Bronchoconstriction in anaesthetized guinea pig.(P<0.01); % Inhibition at 1 mg/kg. p.o. Type of assay: functional. The conditions noted are these: route oral. Put shortly:
as §1

Take `Cc1nc2c(OCc3c(Cl)ccc(N(C)C(=O)CNC(=O)/C=C/c4ccc(C(=O)N(C)C)cc4)c3Cl)cccn2c1Br.Cl`: the IC50 (usually the concentration that inhibits the measured activity by half) was determined as 0.66 nM at B2 bradykinin receptor [1] and 1.4 nM at B2 bradykinin receptor [2]. Moreover, the Inhibition (as a rule, the share of the control response that was lost under treatment) was determined as 86.7% with Cavia porcellus [3] and 74.8% in the assay on Cavia porcellus [4].

On to `CC(=O)Nc1ccc(/C=C/C(=O)NCC(=O)N(C)c2ccc(Cl)c(COc3cccn4c(Br)c(C)nc34)c2Cl)cc1.Cl`, for which the figures for the IC50 on B2 bradykinin receptor [1] and on B2 bradykinin receptor [2] were 0.55 nM and 1.6 nM, respectively. Besides, the Inhibition with Cavia porcellus [5] was determined as 20.7%.

Consider `Cc1nc2c(OCc3c(Cl)ccc(N(C)C(=O)CNC(=O)CN(C)C)c3Cl)cccn2c1Br`, for which the IC50 on B2 bradykinin receptor [2] turned out to be 830 nM. Also, the Inhibition in the assay with Cavia porcellus [6] came out at 92.8%. For the same compound, the inhibition in vivo (commonly the drop in the measured response relative to a control, in per cent) at 1 mg/kg in the assay with Cavia porcellus [7] is 72.4%.
